According to ChEMBL document CHEMBL4396879, “Conjugation of Short Peptides to Dibenzodiazepinone-Type Muscarinic Acetylcholine Receptor Ligands Determines M2R Selectivity” (J Med Chem, 2019):

Columns and labels:
Type in all cases: cell-based
[1] = target: Muscarinic acetylcholine receptors; M1 & M2 (Homo sapiens) (UniProt P11229+P08172); test: Selectivity ratio of Ki for human muscarinic M1 receptor expressed in CHO-K9 cells to Ki for human muscarinic M2 receptor expressed in CHO-K9 cells
In short: (§1)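 Ratio of mean Ki values. Each Ki came from an individual [3H]NMS competition experiment at the given CHO-hMxR subtype, converting IC50 to Ki by Cheng-Prusoff before averaging.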

[2] = target: T1, Muscarinic acetylcholine receptor M1 (Homo sapiens, UniProt P11229); test: Displacement of [3H]-NMS from human muscarinic M1 receptor expressed in CHO-K9 cells after 3 hrs by microbeta2 scintillation counting method
T1 sequence (P11229 whole entry): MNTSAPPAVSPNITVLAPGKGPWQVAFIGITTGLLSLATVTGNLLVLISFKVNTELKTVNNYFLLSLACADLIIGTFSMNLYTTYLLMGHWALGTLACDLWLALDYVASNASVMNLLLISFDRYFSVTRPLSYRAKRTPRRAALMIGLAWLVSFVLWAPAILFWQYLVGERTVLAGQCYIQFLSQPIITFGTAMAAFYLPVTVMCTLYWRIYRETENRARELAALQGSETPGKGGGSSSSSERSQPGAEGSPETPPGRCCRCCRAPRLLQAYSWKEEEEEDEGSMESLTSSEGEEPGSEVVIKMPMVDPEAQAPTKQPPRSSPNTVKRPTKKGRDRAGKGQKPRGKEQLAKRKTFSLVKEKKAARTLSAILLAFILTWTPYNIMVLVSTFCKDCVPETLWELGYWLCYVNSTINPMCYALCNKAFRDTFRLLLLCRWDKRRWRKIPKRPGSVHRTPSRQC
In short: (§2)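 [3H]NMS competition binding on intact CHO-hMxR cells in L15 medium with 1% BSA, 3 h at 22 ± 1 °C with gentle shaking. [3H]NMS was 0.2 nM (M1, M2, M3), 0.1 nM (M4) or 0.3 nM (M5). […] Cells were lysed in urea/acetic acid/Triton and counted by liquid scintillation. Ki from Cheng-Prusoff. Triplicates, ≥3 experiments.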

[3] = target: T2, Muscarinic acetylcholine receptor M4 (Homo sapiens, UniProt P08173); test: Displacement of [3H]-NMS from human muscarinic M4 receptor expressed in CHO-K9 cells after 3 hrs by microbeta2 scintillation counting method; in short: as §2
T2 sequence (P08173 whole entry): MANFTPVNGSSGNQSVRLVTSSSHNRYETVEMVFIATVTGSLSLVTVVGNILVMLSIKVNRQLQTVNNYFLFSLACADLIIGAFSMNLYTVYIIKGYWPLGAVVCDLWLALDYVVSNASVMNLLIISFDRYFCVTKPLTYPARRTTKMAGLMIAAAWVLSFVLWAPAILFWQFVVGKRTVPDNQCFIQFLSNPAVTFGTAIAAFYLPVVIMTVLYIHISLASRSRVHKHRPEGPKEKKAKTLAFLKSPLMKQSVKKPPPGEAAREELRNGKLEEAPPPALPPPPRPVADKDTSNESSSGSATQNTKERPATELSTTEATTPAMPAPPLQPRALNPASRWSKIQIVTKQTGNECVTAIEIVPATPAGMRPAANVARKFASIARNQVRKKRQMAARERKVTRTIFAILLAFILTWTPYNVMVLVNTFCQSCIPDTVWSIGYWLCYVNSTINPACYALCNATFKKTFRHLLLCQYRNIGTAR

[4] = target: T3, Muscarinic acetylcholine receptor M2 (Homo sapiens, UniProt P08172); test: Displacement of [3H]-NMS from human muscarinic M2 receptor expressed in CHO-K9 cells after 3 hrs by microbeta2 scintillation counting method; in short: as §2
T3 sequence (P08172 whole entry): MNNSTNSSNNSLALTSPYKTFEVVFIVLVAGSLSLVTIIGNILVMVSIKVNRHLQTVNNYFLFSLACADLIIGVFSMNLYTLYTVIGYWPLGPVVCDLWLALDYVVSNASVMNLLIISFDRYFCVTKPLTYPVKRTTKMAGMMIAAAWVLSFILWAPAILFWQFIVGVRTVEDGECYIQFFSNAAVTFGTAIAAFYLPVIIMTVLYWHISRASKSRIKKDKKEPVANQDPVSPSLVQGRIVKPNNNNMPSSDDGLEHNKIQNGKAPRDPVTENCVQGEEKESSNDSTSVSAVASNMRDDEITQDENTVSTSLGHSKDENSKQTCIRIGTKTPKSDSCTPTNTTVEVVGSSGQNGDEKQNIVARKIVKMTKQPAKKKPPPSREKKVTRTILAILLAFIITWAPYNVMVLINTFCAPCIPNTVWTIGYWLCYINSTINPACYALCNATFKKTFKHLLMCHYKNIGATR

[5] = target: Muscarinic acetylcholine receptor M3 (Homo sapiens, UniProt P20309); test: Displacement of [3H]-NMS from human muscarinic M3 receptor expressed in CHO-K9 cells after 3 hrs by microbeta2 scintillation counting method; in short: as §2
[6] = target: T4, Muscarinic acetylcholine receptor M5 (Homo sapiens, UniProt P08912); test: Displacement of [3H]-NMS from human muscarinic M5 receptor expressed in CHO-K9 cells after 3 hrs by microbeta2 scintillation counting method; in short: as §2
T4 sequence (P08912 whole entry): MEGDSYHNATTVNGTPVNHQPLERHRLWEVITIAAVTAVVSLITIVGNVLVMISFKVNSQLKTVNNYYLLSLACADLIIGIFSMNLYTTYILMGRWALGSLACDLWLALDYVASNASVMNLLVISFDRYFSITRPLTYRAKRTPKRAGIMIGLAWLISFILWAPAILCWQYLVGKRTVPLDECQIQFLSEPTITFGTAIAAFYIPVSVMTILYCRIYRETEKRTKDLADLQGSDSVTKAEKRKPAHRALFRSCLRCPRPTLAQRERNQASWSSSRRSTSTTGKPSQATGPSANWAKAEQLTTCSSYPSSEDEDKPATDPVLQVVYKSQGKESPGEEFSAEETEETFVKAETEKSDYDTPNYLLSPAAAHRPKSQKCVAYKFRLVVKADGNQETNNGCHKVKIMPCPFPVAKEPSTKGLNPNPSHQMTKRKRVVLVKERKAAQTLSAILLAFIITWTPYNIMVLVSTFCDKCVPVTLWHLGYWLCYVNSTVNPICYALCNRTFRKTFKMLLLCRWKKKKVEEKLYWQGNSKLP

[7] = target: Muscarinic acetylcholine receptor M2 and M4 (Homo sapiens) (UniProt P08173+P08172); test: Selectivity ratio of Ki for human muscarinic M4 receptor expressed in CHO-K9 cells to Ki for human muscarinic M2 receptor expressed in CHO-K9 cells; in short: as §1
[8] = target: Muscarinic acetylcholine receptors; M2 & M3 (Homo sapiens) (UniProt P20309+P08172); test: Selectivity ratio of Ki for human muscarinic M3 receptor expressed in CHO-K9 cells to Ki for human muscarinic M2 receptor expressed in CHO-K9 cells; in short: as §1
[9] = target: Muscarinic acetylcholine receptor M2 and M5 (Homo sapiens) (UniProt P08172+P08912); test: Selectivity ratio of Ki for human muscarinic M5 receptor expressed in CHO-K9 cells to Ki for human muscarinic M2 receptor expressed in CHO-K9 cells; in short: as §1

Sequence of Muscarinic acetylcholine receptor M3 (P20309 whole entry): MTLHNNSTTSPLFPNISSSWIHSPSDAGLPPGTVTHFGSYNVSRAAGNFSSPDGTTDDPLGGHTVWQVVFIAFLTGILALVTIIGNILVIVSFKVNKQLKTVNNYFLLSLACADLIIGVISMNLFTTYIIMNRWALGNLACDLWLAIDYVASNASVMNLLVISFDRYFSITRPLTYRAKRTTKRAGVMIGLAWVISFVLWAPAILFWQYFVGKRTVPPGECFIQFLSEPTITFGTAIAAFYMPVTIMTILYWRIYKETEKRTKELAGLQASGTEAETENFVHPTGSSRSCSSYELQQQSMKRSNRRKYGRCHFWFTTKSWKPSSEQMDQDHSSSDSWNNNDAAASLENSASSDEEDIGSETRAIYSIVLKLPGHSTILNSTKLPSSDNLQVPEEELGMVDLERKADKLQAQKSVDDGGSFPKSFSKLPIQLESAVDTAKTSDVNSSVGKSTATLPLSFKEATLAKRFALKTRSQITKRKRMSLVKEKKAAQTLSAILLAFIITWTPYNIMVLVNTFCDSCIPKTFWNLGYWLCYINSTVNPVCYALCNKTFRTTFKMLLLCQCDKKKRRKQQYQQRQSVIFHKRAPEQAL
Sequence of Muscarinic acetylcholine receptors; M2 & M3 (Homo sapiens) (P20309 whole entry, looked up, one chain of several): as the sequence (P20309 whole entry) above

SMILES | Ratio Ki [1] | Ki [2] | Ki [3] | Ki [4] | Ki [5] | Ki [6] | Ratio Ki [7] | Ratio Ki [8] | Ratio Ki [9]
CC(=O)N[C@@H](CCCCN)C(=O)N[C@@H](C)C(=O)N[C@@H](CCCNC(=N)N)C(=O)NCCCCC1CCN(CC(=O)N2c3ccccc3NC(=O)c3ccccc32)CC1 | 15 | 115 nM | 89.1 nM | 7.76 nM | 2690 nM | 427 nM | 12 | 350 | 56
CC(=O)N[C@@H](Cc1c[nH]c2ccccc12)C(=O)N[C@@H](C)C(=O)N[C@@H](Cc1ccc(O)cc1)C(=O)NCCN1CCN(CCCCC2CCN(CC(=O)N3c4ccccc4NC(=O)c4ccccc43)CC2)CC1 | 27 | 2.29 nM | 1.62 nM | 0.0794 nM | 35.5 nM | 30.9 nM | 19 | 410 | 390
CC(=O)N[C@@H](CCC(N)=O)C(=O)N[C@@H](C)C(=O)N[C@@H](CC(C)C)C(=O)NCCCCC1CCN(CC(=O)N2c3ccccc3NC(=O)c3ccccc32)CC1 | 2.2 | 537 nM | 417 nM | 240 nM | > 10000 nM | 1200 nM | 1.7 | > 36 | 4.4
CC(=O)N[C@@H](CCCNC(=N)N)C(=O)N[C@@H](CCCNC(=N)N)C(=O)NCCCCC1CCN(CC(=O)N2c3ccccc3NC(=O)c3ccccc32)CC1 | 12 | 20 nM | 29.5 nM | 1.7 nM | 955 nM | 162 nM | 19 | 710 | 97
CC(=O)N[C@@H](Cc1c[nH]c2ccccc12)C(=O)N[C@@H](Cc1ccc(O)cc1)C(=O)NCCN1CCN(CCCCC2CCN(CC(=O)N3c4ccccc4NC(=O)c4ccccc43)CC2)CC1 | 6.3 | 0.871 nM | 1.07 nM | 0.148 nM | 13.5 nM | 38.9 nM | 7 | 79 | 220
CCC(=O)NCCCCC1CCN(CC(=O)N2c3ccccc3NC(=O)c3ccccc32)CC1 | 1.1 | 85.1 nM | 209 nM | 79.4 nM | 5370 nM | 7080 nM | 2.7 | 69 | 98
CC(=O)N[C@@H](CCCCN)C(=O)N[C@@H](Cc1ccc(O)cc1)C(=O)NCCCCC1CCN(CC(=O)N2c3ccccc3NC(=O)c3ccccc32)CC1 | 17 | 30.2 nM | 10.7 nM | 1.82 nM | 1620 nM | 74.1 nM | 5.9 | 720 | 43
CC(=O)N[C@@H](CCC(N)=O)C(=O)N[C@@H](CC(C)C)C(=O)NCCCCC1CCN(CC(=O)N2c3ccccc3NC(=O)c3ccccc32)CC1 | 3.4 | 1050 nM | 1070 nM | 309 nM | > 10000 nM | 1510 nM | 3.6 | > 27 | 4.9
CCC(=O)NCc1cc(C(=O)NCCN2CCC(N3CCC(n4c(=O)[nH]c5ccccc54)CC3)CC2)cc(C(=O)NCCN2CCN(CCCCC3CCN(CC(=O)N4c5ccccc5NC(=O)c5ccccc54)CC3)CC2)c1 | 7.6 | – | – | – | – | – | 7.4 | 78 | 300
CC(=O)N[C@@H](Cc1c[nH]c2ccccc12)C(=O)N[C@@H](C)C(=O)N[C@@H](Cc1ccc(O)cc1)C(=O)NCCCCC1CCN(CC(=O)N2c3ccccc3NC(=O)c3ccccc32)CC1 | 4.7 | 93.3 nM | 37.2 nM | 20 nM | 1150 nM | 120 nM | 1.9 | 56 | 6.2
CC(=O)N[C@@H](CCCNC(=N)N)C(=O)NCCCCC1CCN(CC(=O)N2c3ccccc3NC(=O)c3ccccc32)CC1 | 8.4 | 97.7 nM | 148 nM | 11.2 nM | 1480 nM | 977 nM | 13 | 140 | 86
CC(=O)N[C@@H](C)C(=O)N[C@@H](C)C(=O)NCCCCC1CCN(CC(=O)N2c3ccccc3NC(=O)c3ccccc32)CC1 | 14 | 302 nM | 79.4 nM | 22.9 nM | 1380 nM | 1350 nM | 3.7 | 59 | 62
CC(=O)N[C@@H](C)C(=O)N[C@@H](C)C(=O)NCCN1CCN(CCCCC2CCN(CC(=O)N3c4ccccc4NC(=O)c4ccccc43)CC2)CC1 | 7.5 | 3.16 nM | 2.45 nM | 0.427 nM | 155 nM | 457 nM | 7.5 | 370 | 1100
CC(=O)N[C@@H](Cc1ccc(O)cc1)C(=O)N[C@@H](C)C(=O)N[C@@H](CCCCN)C(=O)NCCN1CCN(CCCCC2CCN(CC(=O)N3c4ccccc4NC(=O)c4ccccc43)CC2)CC1 | 22 | 2.34 nM | 3.24 nM | 0.115 nM | 28.2 nM | 29.5 nM | 28 | 290 | 260
CC(=O)N[C@@H](CCCCN)C(=O)N[C@@H](C)C(=O)N[C@@H](Cc1ccc(O)cc1)C(=O)NCCCCC1CCN(CC(=O)N2c3ccccc3NC(=O)c3ccccc32)CC1 | 14 | 58.9 nM | 23.4 nM | 4.27 nM | 661 nM | 224 nM | 5.8 | 160 | 53
